Assay results as given in ChEMBL document CHEMBL4177603 (Bioorg Med Chem Lett, 2017).

What was measured:
[1] = biological target: T1, Sodium-dependent dopamine transporter (Homo sapiens, UniProt Q01959); assay: Displacement of [3H]BTCP from recombinant human dopamine transporter at 10 uM after 120 mins by scintillation counting method
[2] = biological target: Histamine H1 receptor (Homo sapiens) (UniProt P35367); assay: Displacement of [3H]pyrilamine from recombinant human H1 receptor at 10 uM after 60 mins by scintillation counting method
[3] = biological target: Beta-2 adrenergic receptor (Homo sapiens) (UniProt P07550); assay: Displacement of [3H](-)CGP12177 from recombinant human beta2 receptor at 10 uM after 120 mins by scintillation counting method
Chain of Beta-2 adrenergic receptor (Homo sapiens) (P07550 whole entry, looked up): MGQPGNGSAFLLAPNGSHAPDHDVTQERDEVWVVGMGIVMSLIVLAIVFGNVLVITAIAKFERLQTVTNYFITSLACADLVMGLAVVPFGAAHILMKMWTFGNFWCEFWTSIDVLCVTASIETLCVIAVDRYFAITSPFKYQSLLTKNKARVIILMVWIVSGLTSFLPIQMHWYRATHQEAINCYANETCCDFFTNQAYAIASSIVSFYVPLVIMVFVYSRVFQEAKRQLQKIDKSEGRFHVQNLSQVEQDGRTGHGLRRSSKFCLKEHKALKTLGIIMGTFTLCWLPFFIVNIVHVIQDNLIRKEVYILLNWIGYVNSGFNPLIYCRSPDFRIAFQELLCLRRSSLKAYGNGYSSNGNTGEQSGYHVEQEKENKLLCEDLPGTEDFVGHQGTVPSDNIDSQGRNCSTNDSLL

[4] = biological target: Mu-type opioid receptor (Homo sapiens) (UniProt P35372); assay: Agonist activity at recombinant human MOR expressed in CHOK1 cells assessed as increase in cAMP accumulation at 10 uM measured after 10 mins by HTRF assay relative to control; assay type: functional, cell-based
Chain of Mu-type opioid receptor (Homo sapiens) (P35372 whole entry): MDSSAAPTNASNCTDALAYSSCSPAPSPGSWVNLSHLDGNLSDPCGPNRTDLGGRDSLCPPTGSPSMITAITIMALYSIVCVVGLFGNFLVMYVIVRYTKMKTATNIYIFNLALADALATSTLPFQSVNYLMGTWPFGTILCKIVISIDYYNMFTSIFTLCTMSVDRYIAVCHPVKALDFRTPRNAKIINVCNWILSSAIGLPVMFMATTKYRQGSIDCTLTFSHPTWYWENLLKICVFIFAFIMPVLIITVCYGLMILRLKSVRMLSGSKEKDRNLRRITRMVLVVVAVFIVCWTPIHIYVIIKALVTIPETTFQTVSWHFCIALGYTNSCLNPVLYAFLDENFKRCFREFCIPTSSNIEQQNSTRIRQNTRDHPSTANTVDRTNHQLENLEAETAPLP

[5] = biological target: Muscarinic acetylcholine receptor M3 (Homo sapiens) (UniProt P20309); assay: Antagonist activity at human M3 receptor expressed in CHOK1 cells assessed as inhibition of acetylcholine-induced calcium flux at 10 uM by fluorimetric method relative to control; assay type: functional, cell-based
[6] = biological target: Prostaglandin G/H synthase 2 (Homo sapiens, UniProt P35354); assay: Inhibition of recombinant human COX2 using arachidonic acid as substrate measured after 5 mins by fluorescence assay
[7] = biological target: Peroxisome proliferator-activated receptor gamma (Homo sapiens) (UniProt P37231); assay: Displacement of [3H]rosiglitazone from recombinant human PPARgamma at 10 uM after 120 mins by scintillation counting method
[8] = Inhibition of cynomolgus monkey Nav1.7 expressed in HEK cells by automated patchXpress electrophysiology method; assay type: cell-based; conditions: Macaca fascicularis, HEK293
Homo sapiens = species on record: Homo sapiens; assay: Inhibition of sodium channel site2 (unknown origin) at 10 uM by radioligand binding assay relative to control
[9] = biological target: Sodium channel protein type 8 subunit alpha (Rattus norvegicus, UniProt O88420); assay: Inhibition of rat Nav1.6 expressed in HEK cells by patch clamp electrophysiology method; assay type: cell-based
[10] = biological target: Muscarinic acetylcholine receptor M2 (Homo sapiens) (UniProt P08172); assay: Agonist activity at recombinant human M2 receptor expressed in CHOK1 cells assessed as increase in cAMP accumulation at 10 uM measured after 10 mins by HTRF assay relative to control; assay type: functional, cell-based
[11] = biological target: T2, Alpha-1A adrenergic receptor (Homo sapiens) (UniProt P35348); assay: Agonist activity at recombinant human alpha1a receptor expressed in CHOK1 cells assessed as increase in calcium flux at 10 uM by fluorescence assay relative to control; assay type: functional, cell-based
T2 sequence (whole entry): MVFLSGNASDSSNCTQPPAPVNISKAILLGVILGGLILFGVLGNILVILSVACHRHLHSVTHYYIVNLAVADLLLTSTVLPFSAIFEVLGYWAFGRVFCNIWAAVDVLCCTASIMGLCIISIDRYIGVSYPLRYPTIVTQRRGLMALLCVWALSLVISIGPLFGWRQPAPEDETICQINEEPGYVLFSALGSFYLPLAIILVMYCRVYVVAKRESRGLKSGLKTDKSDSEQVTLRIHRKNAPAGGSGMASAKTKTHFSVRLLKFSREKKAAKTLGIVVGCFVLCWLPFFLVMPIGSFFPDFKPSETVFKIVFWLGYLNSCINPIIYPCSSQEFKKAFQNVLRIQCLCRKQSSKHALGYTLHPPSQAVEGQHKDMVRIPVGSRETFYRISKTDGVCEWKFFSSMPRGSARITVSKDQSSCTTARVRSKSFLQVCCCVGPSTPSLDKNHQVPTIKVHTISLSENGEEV

[12] = biological target: 5-hydroxytryptamine receptor 2A (Homo sapiens) (UniProt P28223); assay: Agonist activity at human 5-HT2A receptor expressed in HEK293 cells assessed as increase in IP1 accumulation at 10 uM measured after 30 mins by HTRF method relative to control; assay type: functional, cell-based
[13] = biological target: Androgen receptor (Homo sapiens) (UniProt P10275); assay: Displacement of [3H]methyltrienolone from human androgen receptor at 10 uM after 1440 mins by scintillation counting method
[14] = biological target: Beta-2 adrenergic receptor (Homo sapiens) (UniProt P07550); assay: Agonist activity at recombinant human beta2 receptor expressed in CHOK1 cells assessed as increase in cAMP accumulation at 10 uM after 30 mins by HTRF assay relative to control; assay type: functional, cell-based
[15] = biological target: Histamine H3 receptor (Homo sapiens) (UniProt Q9Y5N1); assay: Agonist activity at recombinant human H3 receptor expressed in CHOK1 cells assessed as increase in cAMP accumulation at 10 uM measured after 10 mins by HTRF assay relative to control; assay type: functional, cell-based
Chain of Histamine H3 receptor (Homo sapiens) (Q9Y5N1 whole entry, the tested form may be a part): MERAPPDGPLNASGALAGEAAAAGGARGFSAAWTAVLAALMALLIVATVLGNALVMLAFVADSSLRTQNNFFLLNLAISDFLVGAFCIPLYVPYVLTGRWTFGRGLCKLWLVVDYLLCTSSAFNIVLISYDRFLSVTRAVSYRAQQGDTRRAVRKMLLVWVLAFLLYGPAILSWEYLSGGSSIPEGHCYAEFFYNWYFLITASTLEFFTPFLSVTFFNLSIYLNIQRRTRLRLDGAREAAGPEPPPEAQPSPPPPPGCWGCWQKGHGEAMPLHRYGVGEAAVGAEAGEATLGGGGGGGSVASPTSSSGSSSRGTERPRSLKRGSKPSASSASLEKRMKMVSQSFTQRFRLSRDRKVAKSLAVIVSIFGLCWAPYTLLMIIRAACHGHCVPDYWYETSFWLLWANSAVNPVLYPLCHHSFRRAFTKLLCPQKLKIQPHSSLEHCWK

[16] = Renal clearance in rat at 0.3 mg/kg, iv via infusion for 1 hr; assay type: ADME, organism-based, Kidney; conditions: in vivo
[17] = biological target: Cannabinoid receptor 1 (Homo sapiens) (UniProt P21554); assay: Antagonist activity at recombinant human CB1 receptor expressed in CHOK1 cells assessed as inhibition of CP 55940-induced cAMP accumulation at 10 uM after 20 mins by HTRF assay relative to control; assay type: functional, cell-based
Chain of Cannabinoid receptor 1 (Homo sapiens) (P21554 whole entry): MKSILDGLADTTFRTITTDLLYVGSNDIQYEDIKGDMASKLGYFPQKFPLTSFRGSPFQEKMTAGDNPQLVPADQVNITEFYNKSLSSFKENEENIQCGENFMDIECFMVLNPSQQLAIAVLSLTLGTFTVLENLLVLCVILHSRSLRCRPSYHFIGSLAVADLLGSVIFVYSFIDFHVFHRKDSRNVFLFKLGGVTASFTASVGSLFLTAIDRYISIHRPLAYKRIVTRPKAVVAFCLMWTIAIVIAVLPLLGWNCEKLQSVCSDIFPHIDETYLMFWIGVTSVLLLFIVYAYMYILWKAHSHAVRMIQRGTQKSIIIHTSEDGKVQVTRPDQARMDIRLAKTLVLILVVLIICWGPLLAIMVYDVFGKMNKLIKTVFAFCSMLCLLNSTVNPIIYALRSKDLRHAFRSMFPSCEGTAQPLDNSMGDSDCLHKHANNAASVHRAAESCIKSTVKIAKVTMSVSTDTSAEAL

[18] = biological target: T1, Sodium-dependent dopamine transporter; assay: Displacement of [3H]BTCP from recombinant human dopamine transporter after 120 mins by scintillation counting method
[19] = biological target: T2, Alpha-1A adrenergic receptor (Homo sapiens); assay: Antagonist activity at recombinant human alpha1a receptor expressed in CHOK1 cells assessed as inhibition of epinephrine-induced calcium flux at 10 uM by fluorescence assay relative to control; assay type: functional, cell-based
[20] = Unbound clearance rat plasma at 0.3 mg/kg, iv via infusion for 1 hr; assay type: ADME, organism-based; conditions: in vivo
Cytochrome P450 3A4 = Cytochrome P450 3A4 (Homo sapiens, UniProt P08684); assay: Inhibition of CYP3A4 (unknown origin); assay type: ADME
Chain of Cytochrome P450 3A4 (P08684 whole entry): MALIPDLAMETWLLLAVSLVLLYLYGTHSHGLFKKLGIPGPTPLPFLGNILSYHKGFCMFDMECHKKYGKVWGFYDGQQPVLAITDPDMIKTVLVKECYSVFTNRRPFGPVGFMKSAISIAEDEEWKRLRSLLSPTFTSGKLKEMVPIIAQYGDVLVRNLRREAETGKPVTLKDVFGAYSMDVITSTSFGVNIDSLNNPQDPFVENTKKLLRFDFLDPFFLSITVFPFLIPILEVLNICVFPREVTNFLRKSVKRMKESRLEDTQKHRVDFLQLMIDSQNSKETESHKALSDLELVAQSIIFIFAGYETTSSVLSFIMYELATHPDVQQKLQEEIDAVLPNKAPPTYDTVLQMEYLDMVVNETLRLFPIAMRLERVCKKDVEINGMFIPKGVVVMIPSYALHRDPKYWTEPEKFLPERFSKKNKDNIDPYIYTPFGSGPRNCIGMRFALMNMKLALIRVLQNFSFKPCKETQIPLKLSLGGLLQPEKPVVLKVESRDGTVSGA

[21] = biological target: Prostaglandin G/H synthase 2 (Homo sapiens) (UniProt P35354); assay: Inhibition of recombinant human COX2 at 10 uM using arachidonic acid as substrate measured after 5 mins by fluorescence assay
[22] = Protein binding in rat plasma assessed as fraction unbound at 2 uM; assay type: ADME, cell-free
[23] = biological target: Epidermal growth factor receptor (Homo sapiens) (UniProt P00533); assay: Displacement of [125I] EGF from EGFR in human A431 cells at 10 uM after 60 mins by scintillation counting method; assay type: cell-based
[24] = biological target: Sodium channel protein type 8 subunit alpha (Homo sapiens, UniProt Q9UQD0); assay: Inhibition of human Nav1.6 expressed in HEK cells by patch clamp electrophysiology method; assay type: cell-based
Chain of Sodium channel protein type 8 subunit alpha (Homo sapiens, UniProt Q9UQD0) (Q9UQD0 whole entry): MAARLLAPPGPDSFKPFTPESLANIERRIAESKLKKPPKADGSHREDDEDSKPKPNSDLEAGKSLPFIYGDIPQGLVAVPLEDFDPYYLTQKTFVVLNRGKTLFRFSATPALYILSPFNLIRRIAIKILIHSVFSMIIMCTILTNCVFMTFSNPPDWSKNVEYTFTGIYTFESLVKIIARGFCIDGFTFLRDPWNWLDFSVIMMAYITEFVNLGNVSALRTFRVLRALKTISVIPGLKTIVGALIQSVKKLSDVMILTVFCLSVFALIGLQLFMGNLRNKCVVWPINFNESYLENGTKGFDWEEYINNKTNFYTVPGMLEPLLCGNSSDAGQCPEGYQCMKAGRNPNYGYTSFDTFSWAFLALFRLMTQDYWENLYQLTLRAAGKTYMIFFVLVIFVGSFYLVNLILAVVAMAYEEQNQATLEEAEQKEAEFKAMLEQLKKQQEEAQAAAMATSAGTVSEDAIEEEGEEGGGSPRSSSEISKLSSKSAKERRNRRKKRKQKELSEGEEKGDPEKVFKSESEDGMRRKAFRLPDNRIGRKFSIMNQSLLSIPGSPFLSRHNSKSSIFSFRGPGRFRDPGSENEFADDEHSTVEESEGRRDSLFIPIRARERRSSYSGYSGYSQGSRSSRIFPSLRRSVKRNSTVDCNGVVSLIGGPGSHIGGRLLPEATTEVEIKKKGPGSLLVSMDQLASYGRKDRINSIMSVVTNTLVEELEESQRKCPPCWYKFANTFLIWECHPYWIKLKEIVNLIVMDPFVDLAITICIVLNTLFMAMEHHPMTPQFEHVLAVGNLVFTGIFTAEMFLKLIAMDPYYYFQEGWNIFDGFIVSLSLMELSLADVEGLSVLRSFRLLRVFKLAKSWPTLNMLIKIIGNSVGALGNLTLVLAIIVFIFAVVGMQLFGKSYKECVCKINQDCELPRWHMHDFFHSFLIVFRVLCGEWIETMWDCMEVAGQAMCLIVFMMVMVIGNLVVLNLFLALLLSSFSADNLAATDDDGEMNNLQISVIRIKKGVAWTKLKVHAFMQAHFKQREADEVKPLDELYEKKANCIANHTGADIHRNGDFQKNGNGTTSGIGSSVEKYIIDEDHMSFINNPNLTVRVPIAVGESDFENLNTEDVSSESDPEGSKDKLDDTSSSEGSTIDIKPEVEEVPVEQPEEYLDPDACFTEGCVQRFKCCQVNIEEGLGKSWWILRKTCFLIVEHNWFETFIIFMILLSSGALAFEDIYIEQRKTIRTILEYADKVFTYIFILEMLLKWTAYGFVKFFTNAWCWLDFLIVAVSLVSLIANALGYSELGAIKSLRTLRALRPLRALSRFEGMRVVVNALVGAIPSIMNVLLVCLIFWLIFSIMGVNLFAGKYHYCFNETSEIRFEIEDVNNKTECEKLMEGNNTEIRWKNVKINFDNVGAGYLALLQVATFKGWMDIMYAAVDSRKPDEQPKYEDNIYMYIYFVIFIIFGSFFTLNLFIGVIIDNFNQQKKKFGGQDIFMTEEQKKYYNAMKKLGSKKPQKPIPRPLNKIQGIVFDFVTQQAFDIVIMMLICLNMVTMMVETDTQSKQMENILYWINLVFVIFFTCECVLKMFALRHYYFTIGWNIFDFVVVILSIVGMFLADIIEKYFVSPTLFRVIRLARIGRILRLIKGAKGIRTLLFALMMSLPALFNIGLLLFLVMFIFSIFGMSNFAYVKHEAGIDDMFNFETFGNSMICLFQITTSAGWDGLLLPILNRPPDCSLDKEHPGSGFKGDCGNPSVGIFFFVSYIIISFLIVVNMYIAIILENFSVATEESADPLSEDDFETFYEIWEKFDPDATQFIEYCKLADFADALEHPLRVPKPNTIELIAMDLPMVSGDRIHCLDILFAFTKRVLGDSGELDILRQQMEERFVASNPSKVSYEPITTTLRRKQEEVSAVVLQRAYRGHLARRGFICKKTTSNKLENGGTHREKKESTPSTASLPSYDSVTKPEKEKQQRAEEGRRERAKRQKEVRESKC

[25] = Protein binding in rat plasma assessed as fraction unbound; assay type: ADME, cell-free
[26] = biological target: Adenosine receptor A1 (Homo sapiens) (UniProt P30542); assay: Agonist activity at recombinant human adenosine A1 receptor expressed in mouse BA/F3 cells assessed as increase in calcium flux at 10 uM by spectrophotometric method relative to control; assay type: functional, cell-based
[27] = Clearance in bile duct cannulated rat at 0.3 mg/kg, iv via infusion for 1 hr; assay type: ADME, organism-based; conditions: in vivo
How it was run: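 Plasma clearance was taken from a study in bile duct cannulated rats.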

Cytochrome P450 2C8 = Cytochrome P450 2C8 (Homo sapiens, UniProt P10632); assay: Inhibition of CYP2C8 (unknown origin); assay type: ADME
[28] = biological target: Sodium channel protein type 1 subunit alpha (Homo sapiens, UniProt P35498); assay: Inhibition of human Nav1.1 expressed in HEK cells by patch clamp electrophysiology method; assay type: cell-based

T1 sequence (Q01959 whole entry): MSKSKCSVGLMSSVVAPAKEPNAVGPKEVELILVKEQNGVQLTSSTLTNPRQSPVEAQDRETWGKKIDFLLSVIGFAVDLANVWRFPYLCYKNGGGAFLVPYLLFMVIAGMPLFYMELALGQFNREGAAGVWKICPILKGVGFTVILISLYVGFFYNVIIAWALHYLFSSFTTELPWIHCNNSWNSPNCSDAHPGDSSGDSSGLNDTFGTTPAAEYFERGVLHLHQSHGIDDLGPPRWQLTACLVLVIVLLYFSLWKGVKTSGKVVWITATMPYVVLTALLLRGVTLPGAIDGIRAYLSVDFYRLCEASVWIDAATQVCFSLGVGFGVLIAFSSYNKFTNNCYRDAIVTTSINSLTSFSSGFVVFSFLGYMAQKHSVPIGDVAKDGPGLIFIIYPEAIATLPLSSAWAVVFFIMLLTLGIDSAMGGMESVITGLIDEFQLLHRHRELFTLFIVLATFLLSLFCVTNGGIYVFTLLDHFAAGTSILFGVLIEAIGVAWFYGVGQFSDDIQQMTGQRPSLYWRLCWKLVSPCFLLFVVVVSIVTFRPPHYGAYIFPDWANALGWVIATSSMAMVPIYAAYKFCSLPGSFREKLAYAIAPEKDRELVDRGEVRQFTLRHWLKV

For `N#Cc1cc(S(=O)(=O)Nc2ncns2)ccc1Oc1ccc(-c2cccc(C(F)(F)F)c2)cc1-c1ccnc(CNCCC2CCNCC2)c1`, the inhibition [1] was 84%, the inhibition [2] was 29% and the inhibition [3] was 4%. The Activity [4] was 21%, the inhibition [5] was 29% and the IC50 [6] was 3.65 µM. The inhibition [7] was 33.4%, the IC50 [8] was < 0.03 nM and the inhibition (Homo sapiens) was 92%. The IC50 [9] was 5.01 nM, the Activity [10] was -9% and the Activity [11] was 7%. For the same molecule, the Activity [12] was -1%, the inhibition [13] was 27% and the Activity [14] was 1%. The Activity [15] was 7%, the CL renal at 1 h [16] was 1.93 mL/h/kg and the inhibition [17] was 11%. It also gave an IC50 [18] of 4.01 µM, a Ki [18] of 2120 nM and an inhibition [19] of 23%. For the same molecule, the CL free [20] was 30218 mL/min/kg, the IC50 (Cytochrome P450 3A4) was 1150 nM and the inhibition [21] was 85%. For the same molecule, the fraction unbound at 2 µM [22] was 0.002, the inhibition [23] was 35% and the IC50 [24] was 5.46 to 5.8 nM. It also gave a fraction unbound [25] of 0.00275, an Activity [26] of 107% and a clearance [27] of 59.8 mL/min/kg. The IC50 (Cytochrome P450 2C8) was 6.17 µM and the IC50 [28] was 309 to 314 nM.
